The results in this text go back to ChEMBL document CHEMBL1124847, “Synthesis and antiviral activity of metabolites of rimantadine” (1990).

Converted amounts (≈) assume the structure as drawn.

Holding throughout (type): functional
Holding throughout (conditions): Canis lupus familiaris, read-out: ID50 (the source's name)

Assay [1] deals with MDCK. As to the kind of experiment: Antiviral activity against influenza A virus (NY/83/5) in Madin Darby canine kidney (MDCK) cell culture. The procedure, abridged:
(§1)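 Confluent MDCK monolayers were given compound in serial 2-fold dilutions, then infected with 100 TCID50 of virus and incubated at 35 °C for 48 h. Cells were fixed, stained and scored microscopically for cytopathic effect. The dose giving 50% inhibition of CPE was read when infected controls just reached 100% CPE, in ng/mL, as the mean ± SD of at least three determinations.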

In assay [2] the test system is MDCK. In words: Antiviral activity against influenza A virus (Taiwan) in Madin Darby canine kidney (MDCK) cell culture. The procedure, abridged:
as §1

The test system of assay [3] is MDCK. As to the kind of experiment: Antiviral activity against influenza A virus (Mississippi) in Madin Darby canine kidney (MDCK) cell culture. An outline of the steps:
as §1

`CC(N)C12CC3CC(CC(C3)C1O)C2` (stereo not given): the IC50 in assay [1] was determined as 0.101 µg/mL (≈ 0.517 µM); in assay [2], 0.16 µg/mL (≈ 0.819 µM); in assay [3], 0.15 µg/mL (≈ 0.768 µM).
`CC(N)C12CC3CC(C1)C(O)C(C3)C2` (stereo not given): the IC50 worked out at 0.804 µg/mL (≈ 4.12 µM) in assay [1], 1.5 µg/mL (≈ 7.68 µM) in assay [2] and 3.4 µg/mL (≈ 17.4 µM) in assay [3].
On the same counts, the results for `CC(N)C12CC3CC(CC(O)(C3)C1)C2` (stereo not given) [3-HYDROXYRIMANTADINE] are 4 µg/mL (≈ 20.5 µM), 5.4 µg/mL (≈ 27.6 µM) and 6.7 µg/mL (≈ 34.3 µM).
Consider `NC12CC3CC(CC(C3)C1)C2` [AMANTADINE], for which the IC50 in assay [1] was 0.08 µg/mL (≈ 0.529 µM); in assay [2], 0.116 µg/mL (≈ 0.767 µM); in assay [3] it was 0.113 µg/mL (≈ 0.747 µM).
Regarding `CC(N)C12CC3CC(CC(C3)C1)C2` (stereo not given) [RIMANTADINE], the IC50 is 0.012 µg/mL (≈ 0.0669 µM) in assay [1], 0.0098 µg/mL (≈ 0.0547 µM) in assay [2] and 0.021 µg/mL (≈ 0.117 µM) in assay [3].
